{"source": "ChEMBL document CHEMBL2163238", "about": "“Design, synthesis, and biological evaluation of N-alkylated deoxynojirimycin (DNJ) derivatives for the treatment of dengue virus infection” (J Med Chem, 2012)", "key": {"[1]": {"test": "Selectivity index, ratio of CC50 for MDBK cells to EC50 for BVDV NADL infected in MDBK cells", "summary_of_the_method": "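MDBK cells infected with BVDV NADL at MOI 1, 1 h at 37 °C, washed, then compounds at 0.1–100 μM. Media harvested at 22 h, plaque-titrated on MDBK under 1% methylcellulose for 3 days, neutral red or direct count. EC50 from yield curves; MTT CC50 in uninfected MDBK; SI = CC50/EC50.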"}, "[2]": {"test": "Antiviral activity against 1 MOI BVDV NADL infected in MDBK cells assessed as reduction in viral titer after 22 hrs", "format": "functional, cell-based, Bovine viral diarrhea virus 1-NADL", "summary_of_the_method": "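MDBK cells (2×10^5) infected 24 h after seeding with BVDV NADL at MOI 1, with 1 h adsorption at 37 °C. Washed, then compounds at 0.1–100 μM. Media harvested 22 h post-infection and plaque-titrated on MDBK under 1% methylcellulose for 3 days. Plaques counted directly or after neutral red staining. EC50 from dose–response curves, mean of 3 independent experiments.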"}, "[3]": {"test": "Cytotoxicity against MDBK cells assessed as cell viability by MTT assay", "format": "cell-based, Bos taurus", "conditions": "cattle"}, "[4]": {"conditions": "Bovine viral diarrhea virus isolates and strains, MDBK, 22 h"}}}
{"smiles": "OC[C@@H]1[C@@H](O)[C@H](O)[C@@H](O)CN1CCCCCCOc1ccccc1C(F)(F)F", "values": [{"measurement": "Ratio CC50/EC50", "setting": "[1]", "result": ">500"}, {"measurement": "EC50", "setting": "[2]; [4]", "result": 1, "unit": "µM"}, {"measurement": "CC50", "setting": "[3]", "result": "> 500", "unit": "µM"}]}
{"smiles": "OC[C@@H]1[C@@H](O)[C@H](O)[C@@H](O)CN1CCCCCCOc1cccnc1", "values": [{"measurement": "Ratio CC50/EC50", "setting": "[1]", "result": ">200"}, {"measurement": "EC50", "setting": "[2]; [4]", "result": 2.5, "unit": "µM"}, {"measurement": "CC50", "setting": "[3]", "result": "> 500", "unit": "µM"}]}
{"smiles": "CC/C=C\\CCCCCN1C[C@H](O)[C@@H](O)[C@H](O)[C@H]1CO", "values": [{"measurement": "Ratio CC50/EC50", "setting": "[1]", "result": ">45"}, {"measurement": "EC50", "setting": "[2]; [4]", "result": 11, "unit": "µM"}, {"measurement": "CC50", "setting": "[3]", "result": "> 500", "unit": "µM"}]}
{"smiles": "OC[C@@H]1[C@@H](O)[C@H](O)[C@@H](O)CN1CCCc1ccccc1OC1CCCCC1", "values": [{"measurement": "Ratio CC50/EC50", "setting": "[1]", "result": ">175"}, {"measurement": "EC50", "setting": "[2]; [4]", "result": 24, "unit": "µM"}, {"measurement": "CC50", "setting": "[3]", "result": 420, "unit": "µM"}]}
{"smiles": "CCCC1CCCCC1OCCCCCCN1C[C@H](O)[C@@H](O)[C@H](O)[C@H]1CO", "note": "(stereo not given in full)", "values": [{"measurement": "Ratio CC50/EC50", "setting": "[1]", "result": 300}, {"measurement": "EC50", "setting": "[2]; [4]", "result": 0.5, "unit": "µM"}, {"measurement": "CC50", "setting": "[3]", "result": 150, "unit": "µM"}]}
{"smiles": "CC1CC(OCCCCCCN2C[C@H](O)[C@@H](O)[C@H](O)[C@H]2CO)CC(C)(C)C1", "note": "(stereo not given in full)", "values": [{"measurement": "Ratio CC50/EC50", "setting": "[1]", "result": 312}, {"measurement": "EC50", "setting": "[2]; [4]", "result": 0.8, "unit": "µM"}, {"measurement": "CC50", "setting": "[3]", "result": 250, "unit": "µM"}]}
{"smiles": "Cc1ccc(C(C)C)c(OCCCCCCN2C[C@H](O)[C@@H](O)[C@H](O)[C@H]2CO)c1", "values": [{"measurement": "Ratio CC50/EC50", "setting": "[1]", "result": 103}, {"measurement": "EC50", "setting": "[2]; [4]", "result": 0.6, "unit": "µM"}, {"measurement": "CC50", "setting": "[3]", "result": 62, "unit": "µM"}]}
{"smiles": "Cc1ccc(C(C)(C)C)c(OCCCCCCN2C[C@H](O)[C@@H](O)[C@H](O)[C@H]2CO)c1", "values": [{"measurement": "Ratio CC50/EC50", "setting": "[1]", "result": 142}, {"measurement": "EC50", "setting": "[2]; [4]", "result": 0.6, "unit": "µM"}, {"measurement": "CC50", "setting": "[3]", "result": 85, "unit": "µM"}]}
{"smiles": "CCC(CC)OCCCCCCN1C[C@H](O)[C@@H](O)[C@H](O)[C@H]1CO", "values": [{"measurement": "Ratio CC50/EC50", "setting": "[1]", "result": 150}, {"measurement": "EC50", "setting": "[2]; [4]", "result": 3, "unit": "µM"}, {"measurement": "CC50", "setting": "[3]", "result": 450, "unit": "µM"}]}
{"smiles": "CCCCC1CCC(OCCCCCCN2C[C@H](O)[C@@H](O)[C@H](O)[C@H]2CO)CC1", "note": "(stereo not given in full)", "values": [{"measurement": "Ratio CC50/EC50", "setting": "[1]", "result": 106}, {"measurement": "EC50", "setting": "[2]; [4]", "result": 1.8, "unit": "µM"}, {"measurement": "CC50", "setting": "[3]", "result": 190, "unit": "µM"}]}
{"smiles": "OC[C@@H]1[C@@H](O)[C@H](O)[C@@H](O)CN1CCCCCCOC1CCCCC1C1CCCCC1", "note": "(stereo not given in full)", "values": [{"measurement": "Ratio CC50/EC50", "setting": "[1]", "result": 400}, {"measurement": "EC50", "setting": "[2]; [4]", "result": 0.5, "unit": "µM"}, {"measurement": "CC50", "setting": "[3]", "result": 200, "unit": "µM"}]}
{"smiles": "OC[C@@H]1[C@@H](O)[C@H](O)[C@@H](O)CN1CCCCCCOc1c(F)cc(F)cc1F", "values": [{"measurement": "Ratio CC50/EC50", "setting": "[1]", "result": ">100"}, {"measurement": "EC50", "setting": "[2]; [4]", "result": 5, "unit": "µM"}, {"measurement": "CC50", "setting": "[3]", "result": "> 500", "unit": "µM"}]}
{"smiles": "CC(C)C(OCCCCCCN1C[C@H](O)[C@@H](O)[C@H](O)[C@H]1CO)C(C)C", "values": [{"measurement": "Ratio CC50/EC50", "setting": "[1]", "result": ">67"}, {"measurement": "EC50", "setting": "[2]; [4]", "result": 7.5, "unit": "µM"}, {"measurement": "CC50", "setting": "[3]", "result": "> 500", "unit": "µM"}]}
{"smiles": "Cc1cccc(OCCCCCCN2C[C@H](O)[C@@H](O)[C@H](O)[C@H]2CO)c1.Cl", "values": [{"measurement": "Ratio CC50/EC50", "setting": "[1]", "result": ">1250"}, {"measurement": "EC50", "setting": "[2]; mdbk", "result": 0.4, "unit": "µM"}]}
{"smiles": "CCCCCC#CCCN1C[C@H](O)[C@@H](O)[C@H](O)[C@H]1CO", "values": [{"measurement": "EC50", "setting": "[2]; [4]", "result": "> 100", "unit": "µM"}, {"measurement": "CC50", "setting": "[3]", "result": "> 500", "unit": "µM"}]}
{"smiles": "OC[C@@H]1[C@@H](O)[C@H](O)[C@@H](O)CN1CCCCCCOc1cc(Cl)ccc1Cl", "values": [{"measurement": "Ratio CC50/EC50", "setting": "[1]", "result": 213}, {"measurement": "EC50", "setting": "[2]; [4]", "result": 1.5, "unit": "µM"}, {"measurement": "CC50", "setting": "[3]", "result": 320, "unit": "µM"}]}
{"smiles": "CC1CCCC(OCCCCCCN2C[C@H](O)[C@@H](O)[C@H](O)[C@H]2CO)C1", "note": "(stereo not given in full)", "values": [{"measurement": "Ratio CC50/EC50", "setting": "[1]", "result": ">1667"}, {"measurement": "EC50", "setting": "[2]; [4]", "result": 0.3, "unit": "µM"}, {"measurement": "CC50", "setting": "[3]", "result": "> 500", "unit": "µM"}]}
{"smiles": "CC1CCCC(OCCCCCCN2C[C@H](O)[C@@H](O)[C@H](O)[C@H]2CO)C1C", "note": "(stereo not given in full)", "values": [{"measurement": "Ratio CC50/EC50", "setting": "[1]", "result": ">417"}, {"measurement": "EC50", "setting": "[2]; [4]", "result": 1.2, "unit": "µM"}, {"measurement": "CC50", "setting": "[3]", "result": "> 500", "unit": "µM"}]}
{"smiles": "CCC1CCCCC1OCCCCCCN1C[C@H](O)[C@@H](O)[C@H](O)[C@H]1CO", "note": "(stereo not given in full)", "values": [{"measurement": "Ratio CC50/EC50", "setting": "[1]", "result": 300}, {"measurement": "EC50", "setting": "[2]; [4]", "result": 1.5, "unit": "µM"}, {"measurement": "CC50", "setting": "[3]", "result": 450, "unit": "µM"}]}
{"smiles": "Cc1ccc(C(C)C)cc1OCCCCCCN1C[C@H](O)[C@@H](O)[C@H](O)[C@H]1CO", "values": [{"measurement": "Ratio CC50/EC50", "setting": "[1]", "result": 129}, {"measurement": "EC50", "setting": "[2]; [4]", "result": 0.7, "unit": "µM"}, {"measurement": "CC50", "setting": "[3]", "result": 90, "unit": "µM"}]}
{"smiles": "OC[C@@H]1[C@@H](O)[C@H](O)[C@@H](O)CN1CCCc1ccc(OC2CCCCC2)cc1", "values": [{"measurement": "Ratio CC50/EC50", "setting": "[1]", "result": 54}, {"measurement": "EC50", "setting": "[2]; [4]", "result": 5.5, "unit": "µM"}, {"measurement": "CC50", "setting": "[3]", "result": 295, "unit": "µM"}]}
{"smiles": "OC[C@@H]1[C@@H](O)[C@H](O)[C@@H](O)CN1CCCc1cccc(OC2CCCCC2)c1", "values": [{"measurement": "Ratio CC50/EC50", "setting": "[1]", "result": 111}, {"measurement": "EC50", "setting": "[2]; [4]", "result": 3.5, "unit": "µM"}, {"measurement": "CC50", "setting": "[3]", "result": 390, "unit": "µM"}]}
{"smiles": "CCCCCCCCCN1C[C@H](O)[C@@H](O)[C@H](O)[C@H]1CO", "values": [{"measurement": "Ratio CC50/EC50", "setting": "[1]", "result": 318}, {"measurement": "EC50", "setting": "[2]; [4]", "result": 1.1, "unit": "µM"}, {"measurement": "CC50", "setting": "[3]", "result": 350, "unit": "µM"}]}
{"smiles": "OC[C@@H]1[C@@H](O)[C@H](O)[C@@H](O)CN1CCCCCCOc1ccccc1F", "values": [{"measurement": "Ratio CC50/EC50", "setting": "[1]", "result": ">179"}, {"measurement": "EC50", "setting": "[2]; [4]", "result": 2.8, "unit": "µM"}, {"measurement": "CC50", "setting": "[3]", "result": "> 500", "unit": "µM"}]}
